Data reported in PMC9523306 (The Journal of Veterinary Medical Science, 2022).

Tests used:
Experiment in all cases: Reverse transcription-PCR, right cerebral cortex
Type in all cases: in vivo, rat
Conditions in all cases: retinoic acid + MCAO animals; 5 mg/kg intraperitoneally for four days before MCAO; ratio of PCR product intensity to β-actin intensity; mean ± S.E.M., n=5
Apolipoprotein A1 mRNA = test system: Apolipoprotein A1 mRNA
Outline: (§1)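 Male Sprague-Dawley rats (200–220 g). Test compound was given in PEG/0.9% NaCl/ethanol (70/20/10 by volume), and vehicle was solvent alone. The right MCA origin was occluded by intraluminal 4–0 nylon suture for 24 hr; shams had surgery without the suture. Total RNA from the right cortex (Trizol) was used, with 500 ng reverse-transcribed. PCR ran 28–30 cycles (94°C 30 sec, 54–56°C 30 sec, 72°C 1 min), then 1% agarose, UV, densitometry. Two-way ANOVA, Scheffe post-hoc.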

[1] = test system: Isocitrate dehydrogenase [NAD^+] subunit α mRNA
Outline: as §1

[2] = test system: Rab GDP dissociation inhibitor β mRNA
Outline: as §1

[3] = test system: Adenosylhomocysteinase mRNA
Outline: as §1

[4] = test system: glycerol-3-phosphate dehydrogenase mRNA
Outline: as §1

[5] = test system: heat shock protein 60 mRNA
Outline: as §1

## CC1=C(/C=C/C(C)=C/C=C/C(C)=C/C(=O)O)C(C)(C)CCC1 [retinoic acid, Retinoic acid]
Apolipoprotein A1 mRNA
  Apolipoprotein A1 mRNA levels: 1.13 ± 0.02
[1]
  Isocitrate dehydrogenase [NAD^+] subunit α mRNA levels: 1.36 ± 0.05
[2]
  Rab GDP dissociation inhibitor β mRNA levels: 1.02 ± 0.02
[3]
  Adenosylhomocysteinase mRNA levels: 1.28 ± 0.06
[4]
  Expression levels of glycerol-3-phosphate dehydrogenase mRNA: 0.91 ± 0.02
[5]
  Expression levels of heat shock protein 60 mRNA: 0.95 ± 0.05
